The EternaBench riboswitch data

Legend:
[1] = test system: MS2 coat protein; experiment: apparent Kd, MS2 coat protein; higher = weaker binding; RNA-MaP array; tryptophan 2.4 mM where present; settings: designed as: OFF switch for tryptophan
Method in brief: (§1)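 Designs were transcribed by stalled E. coli RNA polymerase on Illumina sequencing-chip clusters. They were titrated with SNAP-549-labelled MS2 coat protein from 0.7 or 1.5 nM, doubling to 3 µM, without and then with constant ligand. Buffer: 100 mM Tris-HCl pH 7.5, 80 mM KCl, 4 mM MgCl2, BSA, DTT, yeast tRNA, Tween-20. Green signal was normalised to red-channel RNA signal and control-cluster median Fmax. Apparent Kd is the median of filtered per-cluster binding-curve fits.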

[2] = test system: MS2 coat protein; experiment: apparent Kd, MS2 coat protein; higher = weaker binding; RNA-MaP array; theophylline 2 mM where present
Method in brief: as §1

[3] = designed as: ON switch for theophylline, no ligand
[4] = ligand present: theophylline, designed as: ON switch for theophylline
[5] = designed as: OFF switch for theophylline, no ligand
[6] = ligand present: theophylline, designed as: OFF switch for theophylline

UACUUGCUGACGGCCGCCACUAGAACAUGAGGAUCACCCAUGUACCUGGUCCUUCAUGGGUGGACUAGGACCGGGUCAGCAAGAU
apparent Kd ([1]; no ligand): 339 nM
apparent Kd ([1]; ligand present: tryptophan): 549 nM

CGUAUUGGAAACAGUACGAGUGAUCCGGUCCGAGGACCGGUACGGCCGCCACUCGAAAUAAAUAAACAUGAGGAUCACCCAUGUA
apparent Kd ([1]; no ligand): 18.6 nM
apparent Kd ([1]; ligand present: tryptophan): 28.4 nM

UUUACAUGAGGAUCACCCAUGUGCCAUGAUACCAGACAUGAAAAUGUCCCUUGGCAGCAUGAAUAAUCCUCGUCGGGAAACCGAC
apparent Kd [2, 3]: 140 nM
apparent Kd [2, 4]: 544 nM

UCGUGUGUUUCGGAUACCAGUGAAAUCGAUACAUGAGGAUCACCCAUGUGAGAGGAUGUACACCCUUGGCAGCUGUCUGUAGCGG
apparent Kd [2, 3]: 48.9 nM
apparent Kd [2, 4]: 37.4 nM

AGCCUCAUACAUGAGGAUCACCCAUGUGAUACCAGUCAGGAAACUGACCCUUGGCAGCGCAUGAGGAUCACCCAUGCGCGAGGCA
apparent Kd [2, 5]: 59.7 nM
apparent Kd [2, 6]: 113 nM

GCUGUAAGUGCAGAUACCAGCAAGUGAGGUUUCAUAUGACAUGAGGAUCACCCAUGUAUCUGCCCUUGGCAGCUGCACUUACAGC
apparent Kd [2, 3]: 21.4 nM
apparent Kd [2, 4]: 15.2 nM

UGUAACAUGAGGAUCACCCAUGUAAGUGAUACCAGAUAAGUAGUAGUCCCUUGGCAGCAUAUUGGGAAAGUGUAUAGUGUAUAUG
apparent Kd [2, 3]: 53.3 nM
apparent Kd [2, 4]: 61.7 nM

ACAUGAGGAUCACCCAUGUGGCGACUUGAUACCAGACCCGCACUAGUCCCUUGGCAGCAACUACGUGUGGGACACCCAUGUUAAG
apparent Kd [2, 5]: 16.9 nM
apparent Kd [2, 6]: 22 nM

UCACGACGCAUGGAUACCAGCGACAUGAGGAUCACCCAUGUAUGAGGAUCAGCCAUGUUAUGCCCUUGGCAGCCACGAAGGUCAU
apparent Kd [2, 5]: 14.1 nM
apparent Kd [2, 6]: 64.1 nM

UCAUUUGAGUGAGAUGUAAGGUAUCAUGAUACCAGUAGAUAAUUAUACCCUUGGCAGCAUGACAUGAGGAUCACCCAUGUACAUG
apparent Kd [2, 5]: 11.1 nM
apparent Kd [2, 6]: 10.3 nM

UCGGCAGUGAACGAUACCAGCGUCACGUGGCCGGUGGUCACAUGAGGAUCACCCAUGUAACGCCCUUGGCAGCGUGCGCGUACCG
apparent Kd [2, 5]: 23.9 nM
apparent Kd [2, 6]: 129 nM

UUUUAAAGCAUGGCGUAUCGGAAAACCGAUACCAGUACAGAAAUGUACCCUUGGCAGCGGCAUUUUACAUGAGGAUCACCCAUGU
apparent Kd [2, 5]: 14 nM
apparent Kd [2, 6]: 40.3 nM

AGUAUACAUUCUGAUACCAGAGACAUGAGGAUCACCCAUGUCCGAUCGUCCUGCCUCAGACUCCCUUGGCAGCAGGAUAUGUGCU
apparent Kd [2, 5]: 16.2 nM
apparent Kd [2, 6]: 27.6 nM

ACAUGAGGAUCACCCAUGUCAAGGCACGAUACCAGCUGAUCCCGUGGCCCUUGGCAGCGUCACGUUUGGUCCCGCGGAUGACACG
apparent Kd [2, 3]: 89 nM
apparent Kd [2, 4]: 95.8 nM

CUGCUACAUGAGGAUCACCCAUGUGGAGAUACCAGCCUGAACGAUGGCCCUUGGCAGCUCUUAGCUGGUGAUCAUAUAUUUCAGA
apparent Kd [2, 5]: 30.5 nM
apparent Kd [2, 6]: 146 nM

UUUUAACAUGAGGAUCACCCAUGUAAUGAUACCAGAGACGAAAGUCUCCCUUGGCAGCAUAUAUCAUUACUCAUAGGAAACUAUG
apparent Kd [2, 3]: 17.5 nM
apparent Kd [2, 4]: 16 nM

AGAUUACAUGUUAUAAUACGGUAUACUGAUACCAGUGUUUCUAUUCACCCUUGGCAGCAGCAACAUGAGGAUCACCCAUGUAUUA
apparent Kd [2, 3]: 17.1 nM
apparent Kd [2, 4]: 16 nM

ACGAACGAUAGUGAUACCAGACGUACAUGAGGAUCACCCAUGUUAUACACAUGGUUUAUUGUCCCUUGGCAGCACGAUAAGUUCG
apparent Kd [2, 5]: 225 nM
apparent Kd [2, 6]: 287 nM

UGUCUAGUAAUCGAUACCAGCUACAUGAGGAUCACCCAUGUAGUUCGAACGGCCGCAUGUAGCCCUUGGCAGCGAAUAGUUACAU
apparent Kd [2, 5]: 18.9 nM
apparent Kd [2, 6]: 52.7 nM

AUGUCGUUGAAUAUAGCGGCUUGGAGUGAUACCAGAAUGAUCUAAUUCCCUUGGCAGCAUUACAUGAGGAUCACCCAUGUUCCAG
apparent Kd [2, 3]: 51.1 nM
apparent Kd [2, 4]: 39.7 nM

UCGUGUGUUUCGGAUACCAGUGAAAUCGAUACAUGAGGAUCACCCAUGUGAGAGGAUGUACACCCUUGGCAGCUGGCUGUUGCGG
apparent Kd [2, 3]: 42.4 nM
apparent Kd [2, 4]: 42.6 nM

UGACAUUGCUGCGAUACCAGACAUGAGGAUCACCCAUGUGCCAAAUAAACGUACAUAAAUGUCCCUUGGCAGCGCAGCAAUGUCU
apparent Kd [2, 5]: 64.4 nM
apparent Kd [2, 6]: 752 nM

GAGCUGAUGUAGAAAUUUUAUUUCUGAGAUACCAGUACAGAAAUGUACCCUUGGCAGCUCAGUUUUACAUGAGGAUCACCCAUGU
apparent Kd [2, 5]: 12.2 nM
apparent Kd [2, 6]: 15 nM

AACAUGAGGAUCACCCAUGUAUUGGGUGAUACCAGCCUGAAUAAUGGCCCUUGGCAGCACCACGCUAACUUUAUGUCUGCGAACC
apparent Kd [2, 3]: 92.2 nM
apparent Kd [2, 4]: 162 nM

AAACUAACGAGAGGAAACCUCGAGGGUGAUACCAGCACAUAAGGGUGCCCUUGGCAGCACCGACGUACAUGAGGAUCACCCAUGU
apparent Kd [2, 3]: 162 nM
apparent Kd [2, 4]: 65 nM

AGAAUAACACAUGAGGAUCACCCAUGUGAUACCAGCUAGGAAACUAGCCCUUGGCAGCACAUAAUCCUCAUGAAUGUGCUGAAUA
apparent Kd [2, 5]: 70.4 nM
apparent Kd [2, 6]: 60.6 nM

CCUGCGUUUCUUUUCUUUCGCAGGAAUGAUACCAGUAGGGAAACCUACCCUUGGCAGCAUGGGUAACAUGAGGAUCACCCAUGUU
apparent Kd [2, 3]: 473 nM
apparent Kd [2, 4]: 82.2 nM

AUUUUCAUGGUCAUAUAUAUAUCUUCAGAUACCAGACUAUAUUAAGUCCCUUGGCAGCUGUUACAUGAGGAUCACCCAUGUUAUA
apparent Kd [2, 5]: 127 nM
apparent Kd [2, 6]: 36.2 nM

UGUAACAUGAGGAUCACCCAUGUAAGUGAUACCAGAUAAGUAGUAGUCCCUUGGCAGCAUAUUGGGAAAGUGUAUAGUCUAUAUU
apparent Kd [2, 3]: 57.2 nM
apparent Kd [2, 4]: 55.6 nM

GCCAGACAUGAGGAUCACCCAUGUAGCGAUACCAGCUCUGUUGUGAGCCCUUGGCAGCGCACUGGCAUCGCGGGUGAUCCUGCAU
apparent Kd [2, 3]: 43.4 nM
apparent Kd [2, 4]: 164 nM

AGUACACGAACGGAUACCAGCCGGACAUGAGGAUCACCCAUGUCCUACCUCUGUUCGGUUGGCCCUUGGCAGCCGUUCGUGUACA
apparent Kd [2, 3]: 117 nM
apparent Kd [2, 4]: 88.3 nM

GGUGGUGGGACGGAUACCAGCCACCGCGGCAACGCAACAUGAGGAUCACCCAUGUUGGGUGGCCCUUGGCAGCUGUCCUGCGGCG
apparent Kd [2, 3]: 13.9 nM
apparent Kd [2, 4]: 13.1 nM

UAUACAUGGGAUACCAUGGAUCCGAGUGAUACCAGCUAUCCGAAUAGCCCUUGGCAGCACAGUACAUGAGGAUCACCCAUGUAUA
apparent Kd [2, 3]: 27.5 nM
apparent Kd [2, 4]: 33 nM

GCUGUAAGUGCAGAUACCAGCAGGUGAUAUUUCAUAUGACAUGAGGAUCACCCAUGUAACUGCCCUUGGCAGCUGCACUUACAGC
apparent Kd [2, 3]: 373 nM
apparent Kd [2, 4]: 40.9 nM

UGAACAUGAGGAUCACCCAUGUAGUCAGAUACCAGACACUGCAUGGUCCCUUGGCAGCUGAAGAGCGUUUGCCAAAUAACGUUCA
apparent Kd [2, 3]: 162 nM
apparent Kd [2, 4]: 567 nM

ACGAACGAUAGUGAUACCAGACGUACAUGAGGAUCACCCAUGUUUUGGGUAAGGUUAAUAGUCCCUUGGCAGCACUUUAAGUUCG
apparent Kd [2, 5]: 58.7 nM
apparent Kd [2, 6]: 398 nM

UUUGAUAGGACAGAUACCAGCGUGUUAUAAAACAUGAGGAUCACCCAUGUAGUGAUCAAGCGCCCUUGGCAGCUGGUUUGUUAGG
apparent Kd [2, 3]: 188 nM
apparent Kd [2, 4]: 323 nM

AGCGACAUGCGUGAUACCAGCUACAUGAGGAUCACCCAUGUAAGUAGGAAACUACUGUGUAGCCCUUGGCAGCAUAGUGCAUGUC
apparent Kd [2, 5]: 13.5 nM
apparent Kd [2, 6]: 41.5 nM

GGUGGAGGCGUGGGACUUGUCUGAACGGAUACCAGCCACAUCACGGGCCCUUGGCAGCUGUACAUGAGGAUCACCCAUGUCGGUC
apparent Kd [2, 5]: 32.3 nM
apparent Kd [2, 6]: 93.7 nM

GGUGGUGUGACGGAUACCAGCCACCGCGGCAACGCAACAUGAGGAUCACCCAUGUUGGGUGGCCCUUGGCAGCUGUCGUGCGGCG
apparent Kd [2, 3]: 96.5 nM
apparent Kd [2, 4]: 84.7 nM

UAAUAUCACAUAUUAUGGGUGUAAUGUGAUACCAGCUAGGAAACUAGCCCUUGGCAGCACAUGAGGAUCACCCAUGUAAGCUGUA
apparent Kd [2, 5]: 77.9 nM
apparent Kd [2, 6]: 49.7 nM

CAGGUGCAGUCAGAUACCAGAUCUGCACAUGAGGAUCACCCAUGUGUAAUGAGUUCAAAGAUCCCUUGGCAGCUGUGUGAUCCGA
apparent Kd [2, 3]: 165 nM
apparent Kd [2, 4]: 193 nM

CCUGCUACGGGAAACCGUAGCAGGAAUGAUACCAGUAGGAAAGACUACCCUUGGCAGCAUGGGAAACAUGAGGAUCACCCAUGUU
apparent Kd [2, 3]: 56.3 nM
apparent Kd [2, 4]: 56.6 nM

AACUGGACCCGUGAUACCAGAGACAUGAGGAUCACCCAUGUACAUGAGGAUCACCCAUGUCUCCCUUGGCAGCACCGCAGGGAGC
apparent Kd [2, 5]: 97.5 nM
apparent Kd [2, 6]: 393 nM

CAUACUUUAGUAUGACAUGUGGGCAGUGAUACCAGAUACGAAAGUAUCCCUUGGCAGCACAACAUGAGGAUCACCCAUGUAAUUA
apparent Kd [2, 3]: 29.6 nM
apparent Kd [2, 4]: 59.2 nM

AUCGUACCUGAAGAUACCAGCAUGUGAUCAUAACAUGAGGAUCACCCAUGUAAUCAGUGAUGCCCUUGGCAGCUUGAUCGGUACA
apparent Kd [2, 3]: 40.8 nM
apparent Kd [2, 4]: 19.2 nM
